Results from PubChem BioAssay.
Records with an inconclusive call do not appear.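 Rule for the calls, unless noted: active = viability increase at or above a cutoff of the median across tested compounds plus 3 SD (cut at about 8.5% in these data, passing the limit was not always enough); inconclusive = some gains above the cutoff, reason not given; inactive = the rest.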

How the values were obtained:
[1] = OD615 S. cerevisiae growth inhibition, permissive medium, pilot counter-assay, permissive growth control for S. cerevisiae lifespan shortening project (AID 705;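 active = growth inhibition above 25% in both replicates, a cutoff set 3 SD above the mean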); settings: OD615, 24 h, at 10 µM, active compounds read high
Outline: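 System: S. cerevisiae with engineered DeaD lifespan system / Measured by: absorbance (optical density) at 615 nm / Read-out: reduction in yeast growth (OD615) / Times: 4 h cell pre-growth, 24 h exposure at 30 °C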

[2] = Restrictive medium S. cerevisiae growth inhibition, OD615, pilot screen of yeast lifespan reduction project, restrictive growth control (AID 706;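 active = growth inhibition above a set limit, 3 SD over mean compound inhibition, in both replicates, cut at about 43% in these data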;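 note: modified DeaD lifespan yeast strain shifted to restrictive glucose medium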); settings: OD615, 48 h, at 10 µM, active compounds read high
Outline: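 System: Engineered S. cerevisiae DeaD strain | Buffer or medium: Glucose-based CSMM-D restrictive medium | Schedule: 4 h pre-incubation, 48 h exposure at 30 °C | Technique: Optical density at 615 nm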

[3] = viability gain of MRP-1-high H69AR cells under doxorubicin, pilot screen, MRP-1 activator project, CellTiter-Glo, duplicate (AID 807); settings: H69AR viability with doxorubicin, CellTiter-Glo luminescence; at 10 µM; active compounds read high;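 note: compound pretreatment 18-22 h then 72 h combined with doxorubicin; 0% = doxorubicin alone and 100% = vehicle without doxorubicin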
[4] = growth suppression of beta-catenin knockout HCT116, pilot screen, human colon tumor cells (AID 823;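 active = cell viability at or below a set limit in both duplicate runs, the limit being the all-compound median minus 4 SD, cut at about 23% in these data, passing the limit was not always enough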;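 note: 0% = wells killed by 20 µM Hyamine and 100% = untreated DMSO cell wells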); settings: CellTiter-Glo, 60 h, at 10 µM, active compounds read low
[5] = growth suppression of PTEN-deleted HCT116, pilot screen, cell-based, HCT116 clonal line, CellTiter-Glo (AID 824;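 active = viability at or below 27.92% in each of two runs, the all-compound median minus 4 SD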;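 note: 0% = 20 µM Hyamine control and 100% = vehicle cell control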); settings: 60 h, at 10 µM, active compounds read low
[6] = inhibitors of the yeast RAM network, pilot screen, dse1pr::URA3 reporter, 5-FOA selection (AID 869;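 active = inhibition over a set limit, the all-compound mean plus 3 SD, in both replicate runs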;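 note: 0% = DMSO wells with no growth and 100% = 10 µM 1-NA-PP1 with full growth; RAM network block rescues cells from 5-FOA so hits raise OD615 growth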); settings: S. cerevisiae dse1pr::URA3 5-FOA growth, OD615, 2 d; at 10 µM; active compounds read high; strain carries analog-sensitive mutant Cbk1 kinase
[7] = RAM signaling pathway blockade in yeast – S. cerevisiae, Pdr1DBD-CYC8 efflux-inhibited sensitized strain, primary screen (AID 1298;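 active = RAM network inhibition above 8.4% in each of two replicates, 3 SD over the compound average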;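 note: 0% = DMSO untreated cells without growth and 100% = 10 µM 1-NA-PP1 full growth; higher means more yeast growth rescued from 5-FOA killing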); settings: S. cerevisiae cbk1-as DSE1-URA3 strain, 5-FOA growth OD615, 2 d; at 50 µM; active compounds read high

Cc1cc(C)n2nc(Nc3ccccc3)cc2n1
inactive: growth inhibition [1] -3.93% | growth inhibition [2] -10.7% | viability increase [3] -4.34% | viability [4] 90.1% | viability [5] 89.7% | inhibition [6] 1.97% | RAM network inhibition [7] 4.89%

Cc1ccc(S(=O)(=O)CNC(=O)c2ccccc2)cc1
inactive: growth inhibition [1] -4.27% | growth inhibition [2] 3.26% | viability increase [3] 1.64% | viability [4] 97.8% | viability [5] 96.8% | inhibition [6] 1.57% | RAM network inhibition [7] 0.51%

COc1ccc(C2C(C(=O)NCC3CCCO3)c3cc(OC)c(OC)cc3C(=O)N2C)cc1OC (stereo unspecified)
inactive: growth inhibition [1] -13.5% | growth inhibition [2] -13.4% | viability increase [3] -1.75% | viability [4] 92.4% | viability [5] 99.7% | inhibition [6] 1.46% | RAM network inhibition [7] 0.94%

CCN(CCCNS(=O)(=O)c1ccc2c(c1)CCN2C(C)=O)c1cccc(C)c1
inactive: growth inhibition [1] -4.96% | growth inhibition [2] 9.51% | viability increase [3] -2.74% | viability [4] 75.3% | viability [5] 82.5% | inhibition [6] 0.28% | RAM network inhibition [7] 4.1%

CC1CCCN(C(c2ccccc2)c2sc3ncnn3c2O)C1 (stereo unspecified)
inactive: growth inhibition [1] -7.14% | growth inhibition [2] -1.14% | viability increase [3] 3.23% | viability [4] 96.6% | viability [5] 84.8% | inhibition [6] 2.16% | RAM network inhibition [7] 4.56%

CN1CCN(Cc2ccc(-c3ccc(Cl)cc3)o2)CC1
inactive: growth inhibition [1] -15.8% | growth inhibition [2] -22.6% | viability increase [3] -2.14% | viability [4] 86.1% | viability [5] 102% | inhibition [6] 1.56% | RAM network inhibition [7] 2.49%

CCC(=O)N=c1sc2cc(F)cc(F)c2n1C
inactive: growth inhibition [1] -6.05% | growth inhibition [2] -7.75% | viability increase [3] -5.39% | viability [4] 93.4% | viability [5] 87.8% | inhibition [6] 1.4% | RAM network inhibition [7] 3.13%

CC(=O)C(Sc1ccc2nnc(-c3ccc(F)cc3)n2n1)C(C)=O
inactive: growth inhibition [1] 2.49% | growth inhibition [2] 26.7% | viability increase [3] -3.38% | viability [4] 91% | viability [5] 86.3% | inhibition [6] -0.355% | RAM network inhibition [7] 7.13%

C=CCOC(=O)c1[nH]c2c(c1C)C(=O)CC(c1cc(OC)c(OC)c(OC)c1)C2 (stereo unspecified)
inactive: growth inhibition [1] 1.75% | growth inhibition [2] 6.24% | viability increase [3] -0.05% | viability [4] 53.4% | viability [5] 66.7% | inhibition [6] 3.67% | RAM network inhibition [7] 5.97%

CCN(CC)S(=O)(=O)c1ccc(C2CNC(=O)C2)cc1 (stereo unspecified)
inactive: growth inhibition [1] -6.66% | growth inhibition [2] -3.95% | viability increase [3] 1.75% | viability [4] 106% | viability [5] 102% | inhibition [6] 1.48% | RAM network inhibition [7] -0.31%

CC(=O)NCc1nc2ccccc2n1Cc1ccccc1C
inactive: growth inhibition [1] 2.5% | growth inhibition [2] -3.57% | viability increase [3] -2.27% | viability [4] 101% | viability [5] 95.7% | inhibition [6] 1.05% | RAM network inhibition [7] 2.57%

CC1CCCN(C(=O)CNC(=O)Cn2ccc3ccccc3c2=O)C1 (stereo unspecified)
inactive: growth inhibition [1] -10.8% | growth inhibition [2] -1.01% | viability increase [3] -1.73% | viability [4] 99.5% | viability [5] 94.5% | inhibition [6] 2.08% | RAM network inhibition [7] 2.25%

Cc1ccc(NC(=O)C2C3C=CC4(CN(Cc5cccnc5)C(=O)C24)O3)cc1F (stereo unspecified)
inactive: growth inhibition [1] -0.35% | growth inhibition [2] -0.595% | viability increase [3] -1.71% | viability [4] 96.7% | viability [5] 97.2% | inhibition [6] 0.345% | RAM network inhibition [7] 9.57%

COc1ccc(C(C(=O)NC2CCCC2)N2CCc3ccccc32)cc1 (stereo unspecified)
inactive: growth inhibition [1] -12.6% | growth inhibition [2] -11.4% | viability increase [3] -3.02% | viability [4] 92.8% | viability [5] 87.9% | inhibition [6] 1.26% | RAM network inhibition [7] 1.52%

Cc1cc(-c2c(C)n([O-])c(C)c(C)[n+]2=O)ccc1F
inactive: growth inhibition [1] -10.8% | growth inhibition [2] -3.75% | viability increase [3] 0.1% | viability [4] 102% | viability [5] 98.2% | inhibition [6] 1.03% | RAM network inhibition [7] 0.32%

C(=C\c1ccccc1)/CSc1nnc(-c2cccnc2)o1
inactive: growth inhibition [1] 8.71% | growth inhibition [2] 32.7% | viability increase [3] 0.3% | viability [4] 99.9% | viability [5] 93.1% | inhibition [6] 0.04% | RAM network inhibition [7] 0.25%

Cn1c(CSc2nc3ccc(Br)cc3[nH]2)nc2ccccc21
inactive: growth inhibition [1] -3.63% | growth inhibition [2] 12.1% | viability increase [3] 1.66% | viability [4] 90.8% | viability [5] 85.2% | inhibition [6] 1.4% | RAM network inhibition [7] 9.55%

COC(=O)C1CCN(C(c2cccs2)c2sc3nc(C)nn3c2O)CC1 (stereo unspecified)
inactive: growth inhibition [1] -3.2% | growth inhibition [2] 1.52% | viability increase [3] -1.54% | viability [4] 102% | viability [5] 96.4% | inhibition [6] 1.68% | RAM network inhibition [7] 1.07%
